Source: paper PMC2696058 (Bioorganic & medicinal chemistry, 2009)

Assays:
N^5CAIR synthetase = N^5CAIR synthetase (Escherichia coli, UniProt P09029); assay: Kinetic analysis, PK/LDH coupled ATPase assay; assay type: biochemical; details: for Inhibition of N^5CAIR synthetase by DMSO (non-aqueous) solutions: compound added as DMSO solution, not aqueous solution; for Mode of inhibition with respect to AIR / Mode of inhibition with respect to ATP: steady-state kinetics; for Mode of inhibition with respect to AIR: varied AIR; for Mode of inhibition with respect to ATP: varied ATP
Sequence of N^5CAIR synthetase (P09029 whole entry): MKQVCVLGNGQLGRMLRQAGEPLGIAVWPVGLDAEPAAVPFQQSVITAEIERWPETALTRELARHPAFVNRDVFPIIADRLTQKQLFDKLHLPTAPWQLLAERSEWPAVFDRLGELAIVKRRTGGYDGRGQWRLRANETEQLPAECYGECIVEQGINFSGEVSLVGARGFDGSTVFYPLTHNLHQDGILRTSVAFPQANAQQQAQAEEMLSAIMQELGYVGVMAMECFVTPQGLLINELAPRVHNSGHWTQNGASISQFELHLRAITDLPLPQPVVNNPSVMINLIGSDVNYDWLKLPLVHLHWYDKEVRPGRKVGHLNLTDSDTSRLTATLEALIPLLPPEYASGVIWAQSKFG

[1] = Decomposition of compound solutions followed by TLC; assay type: physicochemical; details: aqueous solution
[2] = molecular target: T1, human AIR carboxylase:SAICAR synthetase (Homo sapiens, UniProt P22234); assay: Coupled assay against human bifunctional enzyme; assay type: biochemical; details: 200 μM compound, both activities assayed simultaneously
T1 sequence (P22234 1-425): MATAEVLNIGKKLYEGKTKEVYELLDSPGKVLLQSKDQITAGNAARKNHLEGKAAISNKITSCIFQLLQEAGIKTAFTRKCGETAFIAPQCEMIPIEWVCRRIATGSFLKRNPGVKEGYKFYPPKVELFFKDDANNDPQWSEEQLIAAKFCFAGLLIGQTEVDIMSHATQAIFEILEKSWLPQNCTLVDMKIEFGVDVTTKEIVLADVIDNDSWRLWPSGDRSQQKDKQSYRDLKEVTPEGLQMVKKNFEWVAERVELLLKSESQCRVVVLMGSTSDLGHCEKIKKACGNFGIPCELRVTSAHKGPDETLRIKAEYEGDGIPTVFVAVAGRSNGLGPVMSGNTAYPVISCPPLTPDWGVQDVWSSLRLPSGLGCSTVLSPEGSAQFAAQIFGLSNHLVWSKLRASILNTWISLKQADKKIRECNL
Summary of the method: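 His-tagged human bifunctional AIR carboxylase:SAICAR synthetase, expressed from a pET22b vector and purified on a cobalt affinity column, >95% pure by SDS-PAGE. The carboxylase and synthetase activities were measured together in one coupled assay, following a method previously described for the Gallus gallus bifunctional enzyme.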

Cc1nonc1NC1(O)C(=O)c2ccccc2C1=O [Compound 1]
Inhibition of N^5CAIR synthetase by DMSO (non-aqueous) solutions (N^5CAIR synthetase): neither compound resulted in inhibition | Time to complete decomposition to ninhydrin [1]: approximately 30 minutes

Cc1nc(NC2(O)C(=O)c3ccccc3C2=O)cs1 [Compound 2]
Inhibition of N^5CAIR synthetase by DMSO (non-aqueous) solutions (N^5CAIR synthetase): neither compound resulted in inhibition | Time to complete decomposition to ninhydrin [1]: around 45 minutes

CCN(CC)C(=O)CN1C(=O)C(=O)c2ccccc21 [Compound 7]
Mode of inhibition with respect to AIR (N^5CAIR synthetase): non-competitive | Mode of inhibition with respect to ATP (N^5CAIR synthetase): non-competitive | Inhibition of either enzymatic activity (AIR carboxylase, SAICAR synthetase) [2]: no inhibition

CCOC(=O)c1noc(C)c1-c1csc(CS(=O)(=O)c2ccc(Cl)cc2)n1 [Compound 13]
Mode of inhibition with respect to AIR (N^5CAIR synthetase): competitive | Mode of inhibition with respect to ATP (N^5CAIR synthetase): uncompetitive | Inhibition of either enzymatic activity (AIR carboxylase, SAICAR synthetase) [2]: no inhibition

Cc1cc2nc3c(=O)[nH]c(=O)nc-3n(C[C@H](O)[C@H](O)[C@H](O)CO)c2cc1C [Compound 14, riboflavin]
Mode of inhibition with respect to AIR (N^5CAIR synthetase): noncompetitive | Mode of inhibition with respect to ATP (N^5CAIR synthetase): noncompetitive | Inhibition of either enzymatic activity (AIR carboxylase, SAICAR synthetase) [2]: no inhibition
